Experimental data taken from ChEMBL document CHEMBL1667730, “Antibacterial and anti-inflammatory activities of 4-hydroxycordoin: potential therapeutic benefits” (J Nat Prod, 2011).
Values after ≈ are worked out from the molar mass of the structure shown. Active and inactive are the calls of the source. No cut-off for these calls is given here.

Key:
Porphyromonas gingivalis [1] = assay: Antibacterial activity against Porphyromonas gingivalis ATCC 33277 after 24 hrs; type: functional
Procedure, shortened: (§1)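 Broth microdilution in THB-HK: 24 h cultures diluted to OD655 0.2, mixed 1:1 with compound (0–40 µg/mL, twofold steps from 0.63), 24 h at 37 °C anaerobic (N2-H2-CO2 80:10:10); growth by OD655 relative to untreated. MIC = lowest concentration with no growth; MBC from no-growth wells plated on THB-HK agar, 5 days anaerobic. Triplicate, two independent experiments.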

Fusobacterium nucleatum = assay: Antibacterial activity against Fusobacterium nucleatum ATCC 25586 after 24 hrs; type: functional; procedure, shortened: as §1
Prevotella intermedia [2] = assay: Antibacterial activity against Prevotella intermedia ATCC 25611 after 24 hrs; type: functional; procedure, shortened: as §1
Prevotella intermedia [3] = assay: Antibacterial activity against Prevotella intermedia ATCC 25611 assessed as reduction of bacterial growth at 1.25 ug/ml after 24 hrs; type: functional; design: scale not given: the % may be the effect or the level left; procedure, shortened: as §1
Porphyromonas gingivalis [4] = assay: Antibacterial activity against 14C-labeled Porphyromonas gingivalis ATCC 33277 assessed as inhibition of adhesion to human GMSM-K cells after 30 mins by scintillation counting; type: functional, cell-based
Procedure, shortened: (§2)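 14C-amino acid-labelled (20 µCi/mL, 16 h, anaerobic) mid-log P. gingivalis washed in PBS pH 7.2, suspended to OD655 0.8 in prereduced PBS; mixed with compound (final 0, 0.2, 1, 5 µg/mL) and added to confluent GMSM-K monolayers for 30 min at 37 °C; unbound cells washed off, bound bacteria released with 0.5 M NaOH, scintillation counted. Triplicate, three independent assays, mean ± SD.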

Porphyromonas gingivalis [5] = assay: Antibacterial activity against 14C-labeled Porphyromonas gingivalis ATCC 33277 assessed as inhibition of adhesion to human GMSM-K cells at 0.2 ug/ml after 30 mins by scintillation counting; type: functional, cell-based; procedure, shortened: as §2
Porphyromonas gingivalis [6] = assay: Antibacterial activity against 14C-labeled Porphyromonas gingivalis ATCC 33277 assessed as inhibition of adhesion to human GMSM-K cells at 1 ug/ml after 30 mins by scintillation counting relative to control; type: functional; conditions: ATCC 33277, GMSM-K, 0.5 h; procedure, shortened: as §2
Porphyromonas gingivalis [7] = assay: Antibacterial activity against 14C-labeled Porphyromonas gingivalis ATCC 33277 assessed as inhibition of adhesion to human GMSM-K cells at 5 ug/ml after 30 mins by scintillation counting relative to control; type: functional; conditions: ATCC 33277, GMSM-K, 0.5 h; procedure, shortened: as §2
U-937 [8] = assay: Antiinflammatory activity in human U937 cells assessed as inhibition of LPS-induced IL1-beta production at 5 ug/ml treated 2 hrs before LPS challenge measured after 24 hrs by ELISA; type: functional
Procedure, shortened: (§3)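 PMA-differentiated U937 macrophages (10 ng/mL PMA 48 h, then 24 h rest) at 1 × 10^6 cells/mL in RPMI with 1% FBS; compound (0, 0.2, 1, 5 µg/mL) for 2 h, then A. actinomycetemcomitans ATCC 29522 LPS (1 µg/mL final) for 24 h, 37 °C 5% CO2. Supernatant cytokines and MMP-9 by ELISA (A450, 550 correction). Triplicate, two experiments, t test.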

U-937 [9] = assay: Antiinflammatory activity in human U937 cells assessed as inhibition of LPS-induced IL-8 production at 5 ug/ml treated 2 hrs before LPS challenge measured after 24 hrs by ELISA; type: functional; procedure, shortened: as §3
U-937 [10] = assay: Antiinflammatory activity in human U937 cells assessed as inhibition of LPS-induced TNFalpha production at 5 ug/ml treated 2 hrs before LPS challenge measured after 24 hrs by ELISA; type: functional; procedure, shortened: as §3
U-937 [11] = assay: Antiinflammatory activity in human U937 cells assessed as inhibition of LPS-induced IL-6 production at 5 ug/ml treated 2 hrs before LPS challenge measured after 24 hrs by ELISA; type: functional; procedure, shortened: as §3
U-937 [12] = assay: Antiinflammatory activity in human U937 cells assessed as inhibition of LPS-induced CCL5 production at 5 ug/ml treated 2 hrs before LPS challenge measured after 24 hrs by ELISA; type: functional; procedure, shortened: as §3
U-937 [13] = assay: Antiinflammatory activity in human U937 cells assessed as inhibition of LPS-induced PGE2 production at 5 ug/ml treated 2 hrs before LPS challenge measured after 24 hrs; type: functional, cell-based
U-937 [14] = assay: Antiinflammatory activity in human U937 cells assessed as inhibition of IL1-beta production at 5 ug/ml after 24 hrs by ELISA; type: functional, cell-based; procedure, shortened: as §3
U-937 [15] = assay: Antiinflammatory activity in human U937 cells assessed as inhibition of IL-8 production at 5 ug/ml after 24 hrs by ELISA; type: functional, cell-based; procedure, shortened: as §3
U-937 [16] = assay: Antiinflammatory activity in human U937 cells assessed as inhibition of TNFalpha production at 5 ug/ml after 24 hrs by ELISA; type: functional, cell-based; procedure, shortened: as §3
U-937 [17] = assay: Antiinflammatory activity in human U937 cells assessed as inhibition of IL-6 production at 5 ug/ml after 24 hrs by ELISA; type: functional, cell-based; procedure, shortened: as §3
U-937 [18] = assay: Antiinflammatory activity in human U937 cells assessed as inhibition of CCL5 production at 5 ug/ml after 24 hrs by ELISA; type: functional, cell-based; procedure, shortened: as §3
U-937 [19] = assay: Antiinflammatory activity in human U937 cells assessed as inhibition of PGE2 production at 5 ug/ml after 24 hrs; type: functional, cell-based
U-937 [20] = assay: Antiinflammatory activity in human U937 cells assessed as inhibition of LPS-induced MMP9 production at 1 ug/ml treated 2 hrs before LPS challenge measured after 24 hrs by ELISA; type: functional, cell-based; procedure, shortened: as §3
U-937 [21] = assay: Antiinflammatory activity in human U937 cells assessed as inhibition of LPS-induced MMP9 production at 5 ug/ml treated 2 hrs before LPS challenge measured after 24 hrs by ELISA; type: functional, cell-based; procedure, shortened: as §3
U-937 [22] = assay: Antiinflammatory activity in human U937 cells assessed as inhibition of LPS-induced NF-kappaB p65 activation at 5 ug/ml treated 1 hrs before LPS challenge measured after 1 hr; type: functional, cell-based
Procedure, shortened: (§4)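 PMA-differentiated U937 macrophages given compound at 5 µg/mL for 1 h, then A. actinomycetemcomitans LPS at 1 µg/mL for 1 h, 37 °C 5% CO2. Whole-cell extracts adjusted to 1 mg/mL protein; NF-κB p65 and AP-1 activation measured by Trans-AM kits. Unstimulated and compound-free controls included; triplicate, three independent experiments.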

U-937 [23] = assay: Antiinflammatory activity in human U937 cells assessed as inhibition of LPS-induced AP-1 activation at 5 ug/ml treated 1 hrs before LPS challenge measured after 1 hr; type: functional, cell-based; procedure, shortened: as §4
[24] = Cytotoxicity against human GMSM-K cells assessed as reduction of cell viability at up to 50 ug/ml after 2 hrs by MTT assay; type: cell-based
Procedure, shortened: (§5)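 MTT colorimetric viability assay on GMSM-K epithelial cells and PMA-differentiated U937 macrophages after 2 h exposure to compound at up to 50 µg/mL.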

U-937 [25] = assay: Cytotoxicity against human U937 cells assessed as reduction of cell viability at up to 50 ug/ml after 2 hrs by MTT assay; type: cell-based; conditions: u-937, 2 h; procedure, shortened: as §5

CC(C)=CCOc1ccc(C(=O)/C=C/c2ccc(O)cc2)c(O)c1
Activity (Porphyromonas gingivalis [1]): Dose-dependent effect | MBC (Porphyromonas gingivalis [1]; ATCC 33277, 24 h): 10 µg/mL (≈ 30.8 µM) | MIC (Porphyromonas gingivalis [1]; ATCC 33277, 24 h): 5 µg/mL (≈ 15.4 µM) | Activity (Fusobacterium nucleatum): Dose-dependent effect | MBC (Fusobacterium nucleatum; ATCC 25586, 24 h): > 40 µg/mL | MIC (Fusobacterium nucleatum; ATCC 25586, 24 h): 40 µg/mL (≈ 123 µM) | Activity (Prevotella intermedia [2]): Dose-dependent effect | MBC (Prevotella intermedia [2]; ATCC 25611, 24 h): 5 µg/mL (≈ 15.4 µM) | MIC (Prevotella intermedia [2]; ATCC 25611, 24 h): 2.5 µg/mL (≈ 7.71 µM) | Activity (Prevotella intermedia [3]): 45% | inhibition (Porphyromonas gingivalis [4]): Dose-dependent effect | inhibition (Porphyromonas gingivalis [5]): inactive | inhibition at 1 µg/mL (Porphyromonas gingivalis [6]): 31% | inhibition at 5 µg/mL (Porphyromonas gingivalis [7]): 36% | inhibition at 5 µg/mL (U-937 [8]): 29% | inhibition at 5 µg/mL (U-937 [9]): 38% | inhibition at 5 µg/mL (U-937 [10]): 23% | inhibition at 5 µg/mL (U-937 [11]): 50% | inhibition at 5 µg/mL (U-937 [12]): 67% | inhibition (U-937 [13]): Active | inhibition (U-937 [14]): inactive | inhibition (U-937 [15]): inactive | inhibition (U-937 [16]): inactive | inhibition (U-937 [17]): inactive | inhibition (U-937 [18]): inactive | inhibition (U-937 [19]): inactive | inhibition (U-937 [20]): Active | inhibition (U-937 [21]): Active | inhibition (U-937 [22]): Active | inhibition (U-937 [23]): Active | Activity [24]: Non-toxic | Activity (U-937 [25]): Non-toxic
